Activity calls are given as the source filed them. The calls are words filed in the database; no cut-off is given here.
Legend:
[1] = target: NT-3 growth factor receptor (Homo sapiens) (UniProt Q16288); test: Binding affinity at human TrkC expressed in mouse NIH/3T3 cells by FACS analysis; format: cell-based; settings: NIH3T3
Summary of the method: (§1)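 Stably transfected NIH-3T3 cells expressing the indicated receptor were incubated at 4 °C with biotin-tagged ligand (50 μM), then with fluorescein-avidin. After washing, cells were analysed by flow cytometry. Background mean channel fluorescence of NIH-IGF-1R cells was subtracted to give specific binding. Mean ± SEM, n = 3 independent experiments.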

NIH3T3 = test: Cytotoxicity against mouse NIH/3T3 cells by MTT assay; format: cell-based
[2] = target: High affinity nerve growth factor receptor (Homo sapiens) (UniProt P04629); test: Antagonist activity at human TrkA expressed in mouse NIH/3T3 assessed as inhibition of NGF-induced cytoprotection at 20 uM by MTT assay relative to NGF; format: functional, cell-based; settings: NIH3T3
Chain of High affinity nerve growth factor receptor (Homo sapiens) (P04629 33-796 limits assumed): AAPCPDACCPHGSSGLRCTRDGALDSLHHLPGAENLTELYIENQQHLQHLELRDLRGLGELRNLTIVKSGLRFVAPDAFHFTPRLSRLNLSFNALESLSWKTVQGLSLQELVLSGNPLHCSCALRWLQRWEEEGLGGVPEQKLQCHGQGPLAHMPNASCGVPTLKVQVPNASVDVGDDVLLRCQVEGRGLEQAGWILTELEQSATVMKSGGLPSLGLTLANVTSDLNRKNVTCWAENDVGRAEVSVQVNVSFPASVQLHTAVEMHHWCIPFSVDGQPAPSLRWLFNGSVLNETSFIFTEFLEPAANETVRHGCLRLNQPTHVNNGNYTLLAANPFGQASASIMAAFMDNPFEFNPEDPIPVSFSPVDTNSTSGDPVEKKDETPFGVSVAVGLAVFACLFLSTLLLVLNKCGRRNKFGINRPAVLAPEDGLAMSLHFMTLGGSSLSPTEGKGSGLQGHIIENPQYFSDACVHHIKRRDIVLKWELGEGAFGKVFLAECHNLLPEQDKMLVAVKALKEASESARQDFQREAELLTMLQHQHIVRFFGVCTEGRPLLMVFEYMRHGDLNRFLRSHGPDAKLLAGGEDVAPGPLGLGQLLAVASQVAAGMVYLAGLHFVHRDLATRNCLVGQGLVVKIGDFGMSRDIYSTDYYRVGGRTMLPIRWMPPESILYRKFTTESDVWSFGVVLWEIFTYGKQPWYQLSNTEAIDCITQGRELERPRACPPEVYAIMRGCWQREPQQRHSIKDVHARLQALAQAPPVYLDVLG
Summary of the method: (§2)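 Survival of NIH-3T3 cells expressing TrkA, TrkC or IGF-1R was measured by MTT in serum-free medium. Medium held the matching growth factor (NGF for TrkA, NT-3 for TrkC, IGF-1 for IGF-1R) at optimal 10 nM or sub-optimal 0.2 nM, ± compound at 20 μM. Survival was expressed relative to optimal growth factor-mediated survival (100%); average ± sd.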

[3] = target: Insulin-like growth factor 1 receptor (Homo sapiens) (UniProt P08069); test: Antagonist activity at human IGF1R expressed in mouse NIH/3T3 cells assessed as inhibition of IGF-induced cytoprotection at 20 uM by MTT assay relative to IGF; format: functional, cell-based; settings: NIH3T3; summary of the method: as §2
Chain of Insulin-like growth factor 1 receptor (Homo sapiens) (P08069 31-736 limits assumed): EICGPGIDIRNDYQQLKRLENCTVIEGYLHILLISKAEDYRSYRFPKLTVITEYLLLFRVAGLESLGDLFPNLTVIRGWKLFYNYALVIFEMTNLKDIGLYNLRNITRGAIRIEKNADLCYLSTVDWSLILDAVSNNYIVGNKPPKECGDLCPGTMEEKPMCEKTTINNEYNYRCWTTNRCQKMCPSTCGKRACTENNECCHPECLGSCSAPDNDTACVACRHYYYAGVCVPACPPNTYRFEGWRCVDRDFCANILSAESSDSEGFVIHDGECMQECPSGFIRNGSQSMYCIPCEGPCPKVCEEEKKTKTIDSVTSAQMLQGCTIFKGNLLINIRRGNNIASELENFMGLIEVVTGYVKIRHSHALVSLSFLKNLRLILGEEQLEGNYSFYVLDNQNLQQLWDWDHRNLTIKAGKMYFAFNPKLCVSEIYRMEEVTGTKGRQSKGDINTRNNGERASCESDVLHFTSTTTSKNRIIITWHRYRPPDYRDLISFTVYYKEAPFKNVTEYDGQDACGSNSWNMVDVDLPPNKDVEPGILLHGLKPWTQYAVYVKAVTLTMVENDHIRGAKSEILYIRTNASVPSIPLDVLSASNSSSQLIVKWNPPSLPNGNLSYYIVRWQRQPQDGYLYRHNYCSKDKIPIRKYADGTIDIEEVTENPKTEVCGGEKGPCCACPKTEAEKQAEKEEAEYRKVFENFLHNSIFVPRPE
Chain of Insulin-like growth factor 1 receptor (Homo sapiens) (P08069 741-1367 limits assumed): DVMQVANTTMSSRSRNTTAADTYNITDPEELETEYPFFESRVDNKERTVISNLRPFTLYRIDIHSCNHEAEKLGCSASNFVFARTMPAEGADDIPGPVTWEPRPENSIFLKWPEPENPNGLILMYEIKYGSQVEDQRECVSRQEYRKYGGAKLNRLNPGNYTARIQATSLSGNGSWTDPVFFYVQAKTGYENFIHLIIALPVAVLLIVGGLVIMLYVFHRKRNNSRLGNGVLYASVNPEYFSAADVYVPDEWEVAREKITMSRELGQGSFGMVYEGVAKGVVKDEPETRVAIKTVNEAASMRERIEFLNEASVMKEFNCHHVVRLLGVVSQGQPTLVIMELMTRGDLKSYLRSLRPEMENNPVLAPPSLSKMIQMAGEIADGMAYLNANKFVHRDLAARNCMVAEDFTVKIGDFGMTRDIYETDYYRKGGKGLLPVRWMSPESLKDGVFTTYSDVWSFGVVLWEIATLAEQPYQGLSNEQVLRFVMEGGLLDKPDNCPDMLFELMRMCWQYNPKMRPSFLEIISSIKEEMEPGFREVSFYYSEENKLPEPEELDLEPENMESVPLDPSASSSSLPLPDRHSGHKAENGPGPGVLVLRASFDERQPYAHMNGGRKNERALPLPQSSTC

[4] = target: High affinity nerve growth factor receptor (Homo sapiens) (UniProt P04629); test: Binding affinity to human TrkA expressed in mouse NIH/3T3 cells by FACS analysis; format: cell-based; settings: NIH3T3; summary of the method: as §1
[5] = target: Insulin-like growth factor 1 receptor (Homo sapiens) (UniProt P08069); test: Antagonist activity at human IGF1R expressed in mouse NIH/3T3 cells assessed as decrease in IGF-induced tyrosin phosphorylation at 20 uM after 20 mins by Western blotting; format: functional, cell-based; settings: NIH3T3
[6] = target: Insulin-like growth factor 1 receptor (Homo sapiens) (UniProt P08069); test: Binding affinity to human IGF1R expressed in mouse NIH/3T3 cells by FACS analysis; format: cell-based; settings: NIH3T3
[7] = target: Tumor necrosis factor receptor superfamily member 16 (p75NTR, NGFR) (Homo sapiens) (UniProt P08138); test: Binding affinity to human p75 expressed in mouse NIH/3T3 cells by FACS analysis; settings: NIH3T3
Chain of Tumor necrosis factor receptor superfamily member 16 (p75NTR, NGFR) (Homo sapiens) (P08138 whole entry, looked up): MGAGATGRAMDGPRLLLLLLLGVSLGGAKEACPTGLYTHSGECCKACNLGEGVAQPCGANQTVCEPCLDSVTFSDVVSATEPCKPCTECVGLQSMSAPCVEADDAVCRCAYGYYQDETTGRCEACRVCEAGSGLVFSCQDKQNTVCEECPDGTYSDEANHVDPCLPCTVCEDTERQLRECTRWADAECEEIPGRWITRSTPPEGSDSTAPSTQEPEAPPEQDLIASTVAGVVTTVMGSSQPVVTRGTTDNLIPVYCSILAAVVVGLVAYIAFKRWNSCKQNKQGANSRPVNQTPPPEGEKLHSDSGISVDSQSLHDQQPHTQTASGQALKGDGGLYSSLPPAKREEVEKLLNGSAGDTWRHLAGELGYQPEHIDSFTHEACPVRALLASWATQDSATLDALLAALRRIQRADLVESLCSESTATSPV

[8] = target: NT-3 growth factor receptor (Homo sapiens) (UniProt Q16288); test: Antagonist activity at human TrkC expressed in mouse NIH/3T3 cells assessed as inhibition of NT3-induced cytoprotection at 20 uM by MTT assay relative to NT3; format: functional, cell-based; settings: NIH3T3; summary of the method: as §2
[9] = target: High affinity nerve growth factor receptor (Homo sapiens) (UniProt P04629); test: Antagonist activity at human TrkA expressed in mouse NIH/3T3 cells assessed as decrease in NGF-induced tyrosin phosphorylation at 20 uM after 20 mins by Western blotting; format: functional, cell-based; settings: NIH3T3
[10] = target: NT-3 growth factor receptor (Homo sapiens) (UniProt Q16288); test: Antagonist activity at human TrkC expressed in mouse NIH/3T3 cells assessed as decrease in NT3-induced TrkC-pTyr level at 20 uM after 20 mins by Western blotting; format: functional, cell-based; set-up: scale not given: the % may be the effect or the level left; settings: NIH3T3
Summary of the method: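 NIH3T3-TrkC cells were exposed to NT-3 (2 nM) ± compound (20 μM) for 20 min. Detergent lysates were Western blotted with anti-pTyr mAb 4G10 and anti-phospho-MAPK, then re-blotted for actin to normalise loading. Bands were quantified by densitometry.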

Chain of NT-3 growth factor receptor (Homo sapiens) (Q16288 32-839 limits assumed): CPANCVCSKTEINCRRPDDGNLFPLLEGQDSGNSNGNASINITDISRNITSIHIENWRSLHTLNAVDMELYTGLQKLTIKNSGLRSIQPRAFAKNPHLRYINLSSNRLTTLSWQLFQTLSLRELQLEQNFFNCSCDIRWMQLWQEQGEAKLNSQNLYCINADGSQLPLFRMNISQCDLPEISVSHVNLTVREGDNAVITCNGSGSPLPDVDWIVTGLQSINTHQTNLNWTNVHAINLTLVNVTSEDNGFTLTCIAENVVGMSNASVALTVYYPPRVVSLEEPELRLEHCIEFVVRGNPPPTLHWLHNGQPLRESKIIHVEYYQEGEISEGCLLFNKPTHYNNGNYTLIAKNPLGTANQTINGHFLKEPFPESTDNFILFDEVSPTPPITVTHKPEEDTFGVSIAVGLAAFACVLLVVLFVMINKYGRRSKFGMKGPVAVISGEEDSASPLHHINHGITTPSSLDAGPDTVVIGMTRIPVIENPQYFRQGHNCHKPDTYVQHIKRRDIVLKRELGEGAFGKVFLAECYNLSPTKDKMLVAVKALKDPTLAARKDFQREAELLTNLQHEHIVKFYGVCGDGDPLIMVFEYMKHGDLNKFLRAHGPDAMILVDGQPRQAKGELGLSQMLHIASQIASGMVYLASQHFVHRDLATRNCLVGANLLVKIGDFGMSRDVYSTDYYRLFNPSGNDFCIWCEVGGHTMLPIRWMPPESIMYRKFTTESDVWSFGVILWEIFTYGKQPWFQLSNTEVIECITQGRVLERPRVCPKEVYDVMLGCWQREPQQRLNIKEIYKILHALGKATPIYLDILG

## CN1C(=O)CN([C@@H](CCCCN)C(=O)NCCCCCCCCCCC(=O)N2CCN(c3nc(NCCCC[C@@H]4SC[C@@H]5NC(=O)N[C@@H]54)nc(N4CCN(C(=O)[C@H](CCCCN)N5CC(=O)N(C)[C@@H](CCC(=O)O)C5=O)CC4)n3)CC2)C(=O)[C@@H]1CCC(=O)O
[1]
  Activity: Active
NIH3T3
  Activity: Non-toxic
[2]
  inhibition: inactive
[3]
  inhibition: inactive
[4]
  Activity: inactive
[5]
  Activity: inactive
[6]
  Activity: inactive
[7]
  Activity: inactive
[8]
  inhibition: 30%
[9]
  Activity: inactive
[10]
  Activity: 40%

Source: ChEMBL document CHEMBL1177730, “Bivalent diketopiperazine-based tropomysin receptor kinase C (TrkC) antagonists” (J Med Chem, 2010)
